For 76 sequences, Tm and folding enthalpy results are on record in the array DNA melting data of Ke et al. (doi:10.1101/2024.01.08.574731).

Series [1] can be described thus: melting temperature; fluorescence melt of hairpins on a sequencing array, two-state fit, raised by 9.35 °C to match UV melts. The settings on record: sodium 0.088 M. The method in brief:
(§1)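 To match UV melts, fitted temperatures were raised by 9.35 °C. These fits were bootstrapped two-state models that gave melting temperature and folding enthalpy, combined by inverse variance over four replicates. The input was normalised Cy3 fluorescence of library hairpins with annealed Cy3 and quencher oligos on a sequenced MiSeq flow cell, imaged in 50 mM Na-HEPES pH 8.0, 25 mM NaCl in 2.5 °C steps up to 60 °C.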

Series [2] is described as follows: folding enthalpy; higher = less favourable; fluorescence melt of hairpins on a sequencing array, two-state fit. The note with it: sodium 0.088 M. The method in brief: as §1

For GATCGGGGAAACCTGATC ((((.((....)).)))), the Tm in series [1] was 49.2 °C. The folding enthalpy in series [2] is -43.8 kcal/mol.
For GATCGGGGCACCGATC ((((((....)))))), in that order: 65.9 °C and -34.9 kcal/mol.
For GATCGGGGCCCCGATC ((((((....)))))), in that order: 68.6 °C and -55 kcal/mol.
As for GATCGGGGCGCCGATC ((((((....)))))), the Tm in series [1] was found to be 58.4 °C. The folding enthalpy in series [2] is -39 kcal/mol.
As for GATCGGGGCTCCGATC ((((((....)))))), the Tm in series [1] came to 59.4 °C. Besides, the folding enthalpy in series [2] was -34.5 kcal/mol.
In the same order, the values of GATCGGGGTCCCGATC ((((((....)))))) are 61 °C and -39.5 kcal/mol.
For GATCGGGTCCCCGATC ((((((....)))))), the Tm in series [1] was found to be 61.3 °C. Also, the folding enthalpy in series [2] is -40.4 kcal/mol.
Turning to GATCGGGTTACCGATC ((((((....)))))), the Tm in series [1] was determined as 67.3 °C. The folding enthalpy in series [2] is -35.8 kcal/mol.
In the same order, the values of GATCGGTAAACCGATC ((((((....)))))) are 56.2 °C and -40.7 kcal/mol.
In the same order, the values of GATCGGTAGACCGATC ((((((....)))))) are 57 °C and -41.1 kcal/mol.
For GATCGGTCTCCCGATC ((((((....)))))), in that order: 56.1 °C and -41 kcal/mol.
For GATCGGTGCGCCGATC ((((((....)))))), in series [1], the Tm was 66.9 °C. The folding enthalpy in series [2] is -36.9 kcal/mol.
In the same order, the values of GATCGGTGGCCCGATC ((((((....)))))) are 57.1 °C and -37.6 kcal/mol.
GATCGGTGTACCGATC ((((((....)))))): the Tm in series [1] is 65.8 °C. Also, the folding enthalpy in series [2] was -36.3 kcal/mol.
In the same order, the values of GATCGGTGTGCCGATC ((((((....)))))) are 64.8 °C and -33.2 kcal/mol.
In the same order, the values of GATCGGTTCCCGATC ((((((...)))))) are 59.3 °C and -39.3 kcal/mol.
With GATCGGTTCGCCGATC ((((((....)))))), in series [1], the Tm was 61.4 °C. Moreover, the folding enthalpy in series [2] is -45 kcal/mol.
On to GATCGGTTGCCGATC ((((((...)))))), for which the Tm in series [1] amounted to 59.1 °C. In series [2], the folding enthalpy was -28.6 kcal/mol.
As for GATCGGTTTCCGATC ((((((...)))))), the Tm in series [1] turned out to be 59 °C. The folding enthalpy in series [2] is -34.7 kcal/mol.
For GATCGTAAAGACGATC ((((((....)))))), in that order: 51.1 °C and -31.4 kcal/mol.
In the same order, the values of GATCGTAACAACGATC ((((((....)))))) are 55 °C and -35.4 kcal/mol.
Regarding GATCGTAACCACGATC ((((((....)))))), the Tm in series [1] came to 54.8 °C. The folding enthalpy in series [2] was -35.8 kcal/mol.
Take GATCGTAAGAACGATC ((((((....)))))): the Tm in series [1] was 50.5 °C. Besides, the folding enthalpy in series [2] was -35.1 kcal/mol.
Turning to GATCGTAAGACGATC ((((((...)))))), in series [1], the Tm was determined as 54.2 °C. In series [2], the folding enthalpy is -42.3 kcal/mol.
For GATCGTAATACGATC ((((((...)))))), in that order: 53.5 °C and -41.5 kcal/mol.
For GATCGTACATACGATC ((((((....)))))), in that order: 54.9 °C and -41.2 kcal/mol.
For GATCGTACCAACGATC ((((((....)))))), in that order: 55.5 °C and -36.7 kcal/mol.
Turning to GATCGTACCCACGATC ((((((....)))))), the Tm in series [1] was 54.1 °C. For the same sequence, in series [2], the folding enthalpy is -40 kcal/mol.
GATCGTAGGACGATC ((((((...)))))): in series [1], the Tm is 54.7 °C. The folding enthalpy in series [2] is -44.2 kcal/mol.
Regarding GATCGTAGTAACGATC ((((((....)))))), in series [1], the Tm came to 55.7 °C. Besides, the folding enthalpy in series [2] was -41.5 kcal/mol.
In the case of GATCGTATAGACGATC ((((((....)))))), the Tm in series [1] came out at 53 °C. For the same sequence, the folding enthalpy in series [2] was -38.1 kcal/mol.
For GATCGTATGGACGATC ((((((....)))))), the Tm in series [1] was 56.5 °C. For the same sequence, the folding enthalpy in series [2] is -27 kcal/mol.
For GATCGTATGTACGATC ((((((....)))))), in that order: 56.8 °C and -37.7 kcal/mol.
In the case of GATCGTATTACGATC ((((((...)))))), the Tm in series [1] stood at 57 °C. Moreover, in series [2], the folding enthalpy is -36.1 kcal/mol.
In the same order, the values of GATCGTATTCACGATC ((((((....)))))) are 55.1 °C and -34.7 kcal/mol.
In the case of GATCGTCATTACGATC ((((((....)))))), in series [1], the Tm was 54.8 °C. Moreover, the folding enthalpy in series [2] is -38.5 kcal/mol.
For GATCGTCCAGACGATC ((((((....)))))), in that order: 59.8 °C and -42.3 kcal/mol.
In the same order, the values of GATCGTCCGACGATC ((((((...)))))) are 53.9 °C and -40.9 kcal/mol.
In the same order, the values of GATCGTCCTGACGATC ((((((....)))))) are 59.4 °C and -46.3 kcal/mol.
As for GATCGTCGAGACGATC ((((((....)))))), in series [1], the Tm stood at 60 °C. The folding enthalpy in series [2] was -36.9 kcal/mol.
In the case of GATCGTCGCAACGATC ((((((....)))))), in series [1], the Tm is 56.2 °C. Moreover, the folding enthalpy in series [2] was -38.1 kcal/mol.
In the same order, the values of GATCGTCGGACGATC ((((((...)))))) are 53.8 °C and -38.9 kcal/mol.
As for GATCGTCGTACGATC ((((((...)))))), the Tm in series [1] was determined as 60.4 °C. The folding enthalpy in series [2] is -29.3 kcal/mol.
In the same order, the values of GATCGTCGTCACGATC ((((((....)))))) are 53.5 °C and -40.6 kcal/mol.
Consider GATCGTCGTGACGATC ((((((....)))))), for which the Tm in series [1] was 63.4 °C. Further, the folding enthalpy in series [2] was -50 kcal/mol.
For GATCGTCTAAACGATC ((((((....)))))), in that order: 56.1 °C and -43 kcal/mol.
In the same order, the values of GATCGTCTACACGATC ((((((....)))))) are 53.9 °C and -39.8 kcal/mol.
For GATCGTCTGGACGATC ((((((....)))))), in that order: 57.5 °C and -42.6 kcal/mol.
For the sequence GATCGTCTTGACGATC ((((((....)))))), the Tm in series [1] was determined as 66.3 °C. Also, the folding enthalpy in series [2] was -35.9 kcal/mol.
Consider GATCGTGACACGATC ((((((...)))))), for which, in series [1], the Tm was 59.9 °C. In addition, the folding enthalpy in series [2] is -40.4 kcal/mol.
As for GATCGTGAGCACGATC ((((((....)))))), the Tm in series [1] was found to be 55.9 °C. In addition, in series [2], the folding enthalpy is -37.1 kcal/mol.
As to GATCGTGATTACGATC ((((((....)))))), in series [1], the Tm came to 56 °C. The folding enthalpy in series [2] was -38.8 kcal/mol.
Consider GATCGTGCGAAAGCAATC (((..(((....)))))), for which the Tm in series [1] turned out to be 23.5 °C. Besides, the folding enthalpy in series [2] was -6.96 kcal/mol.
For GATCGTGCGACGATC ((((((...)))))), in that order: 56.8 °C and -38.4 kcal/mol.
With GATCGTGCTACGATC ((((((...)))))), the Tm in series [1] is 57.3 °C. Also, in series [2], the folding enthalpy is -41 kcal/mol.
In the same order, the values of GATCGTGGAAACGTGATC ((((..(....)..)))) are 37.3 °C and -17.1 kcal/mol.
In the same order, the values of GATCGTGGATACGATC ((((((....)))))) are 60.7 °C and -51.4 kcal/mol.
For the sequence GATCGTGTCTACGATC ((((((....)))))), the Tm in series [1] is 59.8 °C. Besides, the folding enthalpy in series [2] was -38.3 kcal/mol.
In the same order, the values of GATCGTGTGACGATC ((((((...)))))) are 54.7 °C and -40.1 kcal/mol.
As to GATCGTGTGCACGATC ((((((....)))))), in series [1], the Tm stood at 59.9 °C. For the same sequence, the folding enthalpy in series [2] is -39.3 kcal/mol.
Consider GATCGTTAAAACGATC ((((((....)))))), for which the Tm in series [1] was determined as 54.5 °C. In addition, in series [2], the folding enthalpy is -35.6 kcal/mol.
Turning to GATCGTTAAACGATC ((((((...)))))), the Tm in series [1] turned out to be 53.2 °C. The folding enthalpy in series [2] is -34.6 kcal/mol.
Regarding GATCGTTATGACGATC ((((((....)))))), the Tm in series [1] amounted to 55.9 °C. Moreover, the folding enthalpy in series [2] is -38.6 kcal/mol.
For GATCGTTCACACGATC ((((((....)))))), in that order: 54.5 °C and -40.3 kcal/mol.
In the same order, the values of GATCGTTCATACGATC ((((((....)))))) are 54.9 °C and -46.9 kcal/mol.
In the same order, the values of GATCGTTCCCACGATC ((((((....)))))) are 53.8 °C and -43.2 kcal/mol.
With GATCGTTCGAACGATC ((((((....)))))), in series [1], the Tm was found to be 56.6 °C. For the same sequence, the folding enthalpy in series [2] is -53.9 kcal/mol.
In the case of GATCGTTCGACGATC ((((((...)))))), in series [1], the Tm worked out at 55.7 °C. Moreover, in series [2], the folding enthalpy was -38.2 kcal/mol.
For GATCGTTGAGACGATC ((((((....)))))), in that order: 58.1 °C and -39.4 kcal/mol.
Regarding GATCGTTGGAACGATC ((((((....)))))), the Tm in series [1] worked out at 54.4 °C. The folding enthalpy in series [2] is -42.4 kcal/mol.
In the same order, the values of GATCGTTGGTACGATC ((((((....)))))) are 55.2 °C and -38.4 kcal/mol.
For GATCGTTGTAACGATC ((((((....)))))), in that order: 58.4 °C and -48.8 kcal/mol.
In the same order, the values of GATCGTTTAAACGATC ((((((....)))))) are 56.1 °C and -48.9 kcal/mol.
As for GATCGTTTAACGATC ((((((...)))))), the Tm in series [1] amounted to 55.7 °C. In addition, the folding enthalpy in series [2] was -36.6 kcal/mol.
In the case of GATCGTTTCACGATC ((((((...)))))), the Tm in series [1] is 58.6 °C. In series [2], the folding enthalpy was -33.5 kcal/mol.
In the case of GATCGTTTCCACGATC ((((((....)))))), the Tm in series [1] was 54 °C. In addition, the folding enthalpy in series [2] was -40.5 kcal/mol.
